{
  "source": "ChEMBL document CHEMBL4808182",
  "about": "“Discovery of the Soluble Guanylate Cyclase Activator Runcaciguat (BAY 1101042)” (J Med Chem, 2021)",
  "key": {"[1]": {"biological_target": "T1, Guanylate cyclase soluble subunit alpha-1 (Rattus norvegicus) (UniProt P19686)", "T1 sequence (whole entry)": "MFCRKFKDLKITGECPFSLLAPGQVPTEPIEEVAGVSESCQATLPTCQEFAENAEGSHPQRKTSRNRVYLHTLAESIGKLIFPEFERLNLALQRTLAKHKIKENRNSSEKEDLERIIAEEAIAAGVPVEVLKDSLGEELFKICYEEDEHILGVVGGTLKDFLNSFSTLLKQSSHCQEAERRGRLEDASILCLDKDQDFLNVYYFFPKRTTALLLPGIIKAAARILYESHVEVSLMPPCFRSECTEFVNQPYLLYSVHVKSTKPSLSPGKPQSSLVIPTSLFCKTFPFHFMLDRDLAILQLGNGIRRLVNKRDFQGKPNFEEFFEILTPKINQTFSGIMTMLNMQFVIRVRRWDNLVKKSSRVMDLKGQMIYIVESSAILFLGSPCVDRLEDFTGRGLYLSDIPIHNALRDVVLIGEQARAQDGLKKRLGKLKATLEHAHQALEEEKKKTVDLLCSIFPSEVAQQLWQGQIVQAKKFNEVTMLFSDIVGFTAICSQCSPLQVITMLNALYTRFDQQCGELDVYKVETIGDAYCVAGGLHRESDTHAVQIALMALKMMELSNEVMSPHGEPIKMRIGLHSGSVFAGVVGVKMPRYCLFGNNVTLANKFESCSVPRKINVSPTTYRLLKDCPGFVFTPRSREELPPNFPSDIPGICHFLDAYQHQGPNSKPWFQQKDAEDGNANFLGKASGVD", "assay": "Activation of recombinant rat sGC alpha1 subunit expressed in CHO cells assessed as induction of [32P-cGMP] formation by measuring efficacy using alpha-[32P-GTP] as substrate measured after 6 mins by luminescence assay relative to control", "assay_type": "cell-based", "details": "filed as activator"}, "[2]": {"system": "Rattus norvegicus", "assay": "Effect on blood pressure in spontaneous hypertensive Wistar rat at 0.1 mg/kg, po by radiotelemetry", "assay_type": "functional, organism-based", "procedure,_shortened": "(§1)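 Spontaneously hypertensive rats were given single oral doses of 0.1–3.0 mg/kg. Mean arterial pressure and heart rate were monitored for at least 24 h post dose, as % change.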"}, "[3]": {"system": "Rattus norvegicus", "assay": "Reduction in blood pressure in normotensive Wistar rat at 10 mg/kg, po by radiotelemetry relative to control", "assay_type": "functional", "design": "scale not given: the % may be the effect or the level left", "procedure,_shortened": "(§2)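 Conscious normotensive rats with telemetric implants received oral doses of 1, 3 or 10 mg/kg. Mean arterial pressure and heart rate were recorded continuously beyond 24 h.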"}, "[4]": {"system": "Rattus norvegicus", "assay": "Reduction in blood pressure in spontaneous hypertensive Wistar rat at 0.3 to 3 mg/kg, po by radiotelemetry relative to control", "assay_type": "functional", "design": "scale not given: the % may be the effect or the level left", "details": "dose 0.3-3 mg/kg"}, "[5]": {"assay": "Half life in cynomolgus monkey at 0.1 mg/kg, iv measured up to 24 hrs by LC-MS analysis", "assay_type": "ADME, organism-based, Macaca fascicularis", "details": "in vivo"}, "[6]": {"biological_target": "T1, Guanylate cyclase soluble subunit alpha-1 (Rattus norvegicus)", "assay": "Activation of recombinant rat sGC alpha1 subunit expressed in CHO cells assessed as induction of [32P-cGMP] formation at 0.01 to 100 uM using alpha-[32P-GTP] as substrate measured after 6 mins in presence of ODQ by luminescence assay", "assay_type": "cell-based", "details": "filed as activator, dose 0.01-100 µM"}, "[7]": {"biological_target": "T1, Guanylate cyclase soluble subunit alpha-1 (Rattus norvegicus)", "assay": "Activation of recombinant rat sGC alpha1 subunit expressed in CHO cells assessed as induction of [32P-cGMP] formation by measuring fold change at 0.01 uM using alpha-[32P-GTP] as substrate measured after 6 mins by luminescence assay", "details": "filed as activator", "procedure,_shortened": "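Highly purified recombinant sGC enzyme was tested for stimulation of cGMP production across 0.01 to 100 μM of compound. The read-out was fold activation over basal enzyme activity. The method followed earlier published sGC stimulator/activator characterization.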"}, "[8]": {"system": "Rattus norvegicus", "assay": "Increase in heart rate in spontaneous hypertensive Wistar rat at 0.1 to 3 mg/kg, po by radiotelemetry relative to control", "assay_type": "functional", "details": "dose 0.1-3 mg/kg", "procedure,_shortened": "as §1"}, "[9]": {"system": "Heart", "assay": "Reduction in coronary perfusion pressure in heart isolated from Wistar rat", "assay_type": "functional, tissue-based", "details": "dose 0.01-10 µM", "procedure,_shortened": "(§3)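 Rat hearts in Langendorff perfusion were exposed to 10 nM–10 μM. Coronary perfusion pressure, heart rate, LVDP and +dp/dt were recorded.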"}, "[10]": {"system": "Rattus norvegicus", "assay": "Effect on blood pressure in normotensive Wistar rat at 1 to 3 mg/kg, po by radiotelemetry", "assay_type": "functional, organism-based", "details": "dose 1-3 mg/kg"}, "[11]": {"assay": "Oral bioavailability in Beagle dog at 0.1 mg/kg measured up to 24 hrs by LC-MS analysis", "assay_type": "ADME, organism-based, Canis lupus familiaris", "details": "in vivo"}, "[12]": {"system": "Saphenous artery", "assay": "Vasorelaxant activity in Chinchilla rabbit saphenous artery assessed as inhibition of phenylephrine-induced contractions", "assay_type": "functional, tissue-based", "details": "Oryctolagus cuniculus"}, "[13]": {"assay": "Volume of distribution at steady state in Wistar rat at 0.3 mg/kg, iv measured up to 24 hrs by LC-MS analysis", "assay_type": "ADME, organism-based", "details": "in vivo, read-out: Vdss"}, "[14]": {"system": "Coronary artery", "assay": "Vasorelaxant activity in porcine coronary artery assessed as inhibition of U-46619-induced contractions", "assay_type": "functional, tissue-based", "details": "Sus scrofa"}, "[15]": {"system": "Rattus norvegicus", "assay": "In vivo activation of sGC in po dosed renin-transgenic rat carrying [RenTG(mRRen2)27] gene assessed as decrease in mortality pretreated with NO-synthase inhibitor L-NAME followed by compound administration twice daily for 21 days and measured on day 1, 8 and 15", "assay_type": "functional, organism-based", "details": "dose 1-10 mg/kg, time 21.0 day", "procedure,_shortened": "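L-NAME-treated renin transgenic rats were dosed at 1, 3 or 10 mg/kg BID, with placebo controls (n = 24 placebo, 18 per dose). Mortality was recorded.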"}, "[16]": {"system": "Aorta", "assay": "Vasorelaxant activity in Chinchilla rabbit aortic ring assessed as inhibition of phenylephrine-induced contractions", "assay_type": "functional, tissue-based", "details": "Oryctolagus cuniculus"}, "[17]": {"system": "Rattus norvegicus", "assay": "Effect on heart rate in spontaneous hypertensive Wistar rat at 0.1 mg/kg, po by radiotelemetry", "assay_type": "functional, organism-based", "procedure,_shortened": "as §1"}, "[18]": {"assay": "Blood clearance in Beagle dog at 0.3 mg/kg, iv measured up to 24 hrs by LC-MS analysis", "assay_type": "ADME, organism-based, Canis lupus familiaris", "details": "whole blood"}, "[19]": {"biological_target": "T1, Guanylate cyclase soluble subunit alpha-1 (Rattus norvegicus)", "assay": "Activation of recombinant rat sGC alpha1 subunit expressed in CHO cells assessed as induction of [32P-cGMP] formation at 0.01 to 100 uM using alpha-[32P-GTP] as substrate measured after 6 mins in presence of NO by luminescence assay", "details": "filed as activator, dose 0.01-100 µM"}, "[20]": {"assay": "Blood clearance in Wistar rat at 0.3 mg/kg, iv measured up to 24 hrs by LC-MS analysis", "assay_type": "ADME, organism-based", "details": "whole blood", "procedure,_shortened": "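Rats dosed iv at 0.3 mg/kg; blood clearance determined.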"}, "[21]": {"assay": "Activation of recombinant rat sGC expressed in CHO cells pretreated with ODQ for 3 hrs followed by compound treatment by luminescence assay", "assay_type": "cell-based"}, "[22]": {"system": "Rattus norvegicus", "assay": "In vivo activation of sGC in po dosed renin-transgenic rat carrying [RenTG(mRRen2)27] gene assessed as decrease in proteinuria pretreated with NO-synthase inhibitor L-NAME followed by compound administration twice daily for 21 days", "assay_type": "functional, organism-based", "details": "dose 1-10 mg/kg, time 21.0 day", "procedure,_shortened": "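L-NAME-treated renin transgenic rats were dosed BID. At study end, protein-to-creatinine ratio (mg/mmol) came from urinary protein and creatinine. Creatinine clearance (mL/min) came from plasma and urinary creatinine plus urine volume.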"}, "[23]": {"organism": "Rattus norvegicus", "assay": "Effect on heart rate in Wistar rat", "assay_type": "functional", "procedure,_shortened": "as §3"}, "[24]": {"system": "Rattus norvegicus", "assay": "Effect on tachycardia reflex in normotensive Wistar rat at 1 to 10 mg/kg, po by radiotelemetry", "assay_type": "functional, organism-based", "details": "dose 1-10 mg/kg", "procedure,_shortened": "as §2"}, "[25]": {"biological_target": "T1, Guanylate cyclase soluble subunit alpha-1 (Rattus norvegicus)", "assay": "Activation of recombinant rat sGC alpha1 subunit expressed in CHO cells assessed as induction of [32P-cGMP] formation using alpha-[32P-GTP] as substrate measured after 6 mins by luminescence assay", "assay_type": "cell-based", "details": "filed as activator"}},
  "note": "Active and inactive are the calls of the source. No cut-off for these calls is given here.",
  "data": [
    {"smiles": "C[C@H]([C@H](C(=O)Nc1cc([C@@H](CC(=O)O)C2CC2)ccc1Cl)c1ccc(Cl)cc1)C(F)(F)F", "note": "[RUNCACIGUAT]", "values": [
      {"measurement": "Efficacy", "setting": "[1]", "result": 58, "unit": "%"},
      {"measurement": "Activity", "setting": "[2]", "result": "inactive"},
      {"measurement": "Activity", "setting": "[3]", "result": "<=15%"},
      {"measurement": "Activity", "setting": "[4]", "result": 5, "unit": "%"},
      {"measurement": "half-life", "setting": "[5]", "result": 10, "unit": "h"},
      {"measurement": "Activity", "setting": "[6]", "result": "Active"},
      {"measurement": "fold change (FC)", "setting": "[7]", "result": 2.6},
      {"measurement": "Activity", "setting": "[8]", "result": "<=20%"},
      {"measurement": "Activity", "setting": "[9]", "result": "Dose-Dependent Effect"},
      {"measurement": "Activity", "setting": "[10]", "result": "inactive"},
      {"measurement": "bioavailability", "setting": "[11]", "result": 48, "unit": "%"},
      {"measurement": "IC50", "setting": "[12]", "result": 199, "unit": "nM"},
      {"measurement": "Vd", "setting": "[13]", "result": 1.4, "unit": "L/kg"},
      {"measurement": "IC50", "setting": "[14]", "result": 137, "unit": "nM"},
      {"measurement": "Activity", "setting": "[15]", "result": "Dose-Dependent Effect"},
      {"measurement": "IC50", "setting": "[16]", "result": 39, "unit": "nM"},
      {"measurement": "Activity", "setting": "[17]", "result": "inactive"},
      {"measurement": "clearance", "setting": "[18]", "result": 23.3, "unit": "mL/min/kg"},
      {"measurement": "Activity", "setting": "[19]", "result": "Active"},
      {"measurement": "clearance", "setting": "[20]", "result": 3.5, "unit": "mL/min/kg"},
      {"measurement": "EC50", "setting": "[21]", "result": 2.1, "unit": "nM"},
      {"measurement": "Activity", "setting": "[22]", "result": "Dose-Dependent Effect"},
      {"measurement": "Activity", "setting": "[23]", "result": "inactive"},
      {"measurement": "Activity", "setting": "[24]", "result": "Active"},
      {"measurement": "MEC", "setting": "[25]", "result": 1.8, "unit": "nM"}
    ]}
  ]
}
